# pIC50: −log10 of the molar value.
# Columns and labels:
# [1] = system: Leishmania donovani; assay: Antimicrobial activity against Leishmania donovani MHOM/IN/00/DEVI promastigotes after 72 hrs by MTT assay; type: functional, organism-based; conditions: Leishmania donovani, MHOM/IN/00/DEVI, 72 h; read-out: IC50
# Outline: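 Log-phase promastigotes in Schneider's medium with 20% FCS, 2 mM L-glutamine and penicillin/streptomycin, at 10⁶ parasites/mL. Compound dilutions run in duplicate, final DMSO <0.5%, 72 h at 27 °C. MTT 0.5 mg/mL for 6 h at 27 °C, formazan dissolved in DMSO, A570.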
# [2] = Cytotoxicity against mouse J774.1 cells after 72 hrs by MTT assay; type: cell-based; conditions: J774.1 cells
# Outline: (§1)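 Cells plated in RPMI with 10% FCS, L-glutamine and penicillin/streptomycin, 24 h at 37 °C, 6% CO2. Compound dilutions then added for 72 h. MTT 0.5 mg/mL in PBS for 2 h, formazan dissolved in DMSO, A570 with 630 nm reference. Viability taken as % of untreated control. Doxorubicin served as positive control. CC50 from the dose-response curve.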
# [3] = Selectivity index, ratio of CC50 for human HepG2 cells to IC50 for Leishmania donovani MHOM/IN/00/DEVI; type: functional
# Outline: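 SI = HepG2 CC50 / L. donovani IC50.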
# [4] = Selectivity index, ratio of CC50 for mouse J774.1 cells to IC50 for Leishmania donovani MHOM/IN/00/DEVI; type: functional
# [5] = Cytotoxicity against human HepG2 cells after 72 hrs by MTT assay; type: cell-based; conditions: HepG2 cells; outline: as §1
SMILES,pIC50 [1],CC50 at 72 h [2] [µM],Ratio CC50/IC50 [3],Ratio CC50/IC50 [4],CC50 at 72 h [5] [µM]
O=S(=O)(Cc1cn2cc(Cl)ccc2n1)c1ccc(Cl)cc1,< 4.30,68.7,<1.4,<1.3,71.5
O=S(=O)(Cc1cn2ccccc2n1)c1ccccc1,< 4.30,> 100,,,> 100
Cc1ccc(S(=O)(=O)Cc2cn3cc(Br)ccc3n2)cc1,< 4.30,20.9,<0.6,<0.4,28.9
ClCc1cn2ccccc2n1,< 4.30,> 100,,,> 100
ClCc1cn2cc(Br)ccc2n1,< 4.30,68.4,,<1.4,> 100
c1ccn2ccnc2c1,< 4.30,> 100,,,> 100
O=[N+]([O-])c1c(CS(=O)(=O)c2ccccc2)nc2ccc(I)cn12,4.90,27,>7.9,2.1,> 100
O=[N+]([O-])c1c(CS(=O)(=O)c2ccc(Cl)cc2)nc2ccc(I)cn12,4.54,43.6,>1.7,1.5,> 50
O=[N+]([O-])c1c(CS(=O)(=O)c2ccccc2)nc2ccccn12,< 4.30,> 100,,,> 62.5
CS(=O)(=O)Cc1nc2ccc(Br)cn2c1[N+](=O)[O-],< 4.30,> 100,,,> 100
O=[N+]([O-])c1c(CS(=O)(=O)c2ccccc2)nc2ccc(Cl)cn12,4.74,> 100,>5.5,>5.5,> 100
O=[N+]([O-])c1c(CS(=O)(=O)c2ccc(F)cc2)nc2ccc(Br)cn12,< 4.30,> 92.8,,,> 100
Cc1ccc(S(=O)(=O)Cc2nc3ccc(I)cn3c2[N+](=O)[O-])cc1,4.41,34.8,>1.3,0.9,> 50
O=[N+]([O-])c1c(CS(=O)(=O)c2ccc(C(F)(F)F)cc2)nc2ccc(Br)cn12,< 4.30,> 25,<0.6,,31.7
O=S(=O)(Cc1cn2cc(Cl)ccc2n1)c1ccccc1,< 4.30,13.3,<0.3,<0.3,16.5
Cc1ccccc1-c1ccc2nc(CS(=O)(=O)c3ccccc3)c([N+](=O)[O-])n2c1,< 5.00,5,,<0.5,> 9.4
COc1ccc(S(=O)(=O)Cc2nc3ccc(Br)cn3c2[N+](=O)[O-])cc1,< 4.30,> 92.5,,,> 100
O=[N+]([O-])c1c(CS(=O)(=O)c2ccc(Cl)cc2)nc2ccc(Cl)cn12,4.64,42.4,1.1,1.8,> 25
O=S(=O)(Cc1cn2cc(Br)ccc2n1)c1ccc(Cl)cc1,< 4.30,43.9,<0.5,<0.9,23

SMILES,pIC50 [1],CC50 at 72 h [2] [µM],Ratio CC50/IC50 [3],Ratio CC50/IC50 [4],CC50 at 72 h [5] [µM]
O=[N+]([O-])c1c(CCl)nc2ccc(Br)cn12,5.02,4.9,1.6,0.5,15.6
O=[N+]([O-])c1cnc2ccccn12,< 4.30,> 100,,,> 100
O=[N+]([O-])c1c(CSc2ccccc2)nc2ccc(Br)cn12,< 5.00,> 6,<0.05,,0.53
O=S(=O)(Cc1cn2cc(I)ccc2n1)c1ccccc1,< 4.30,5.2,<0.1,<0.1,5
O=S(=O)(Cc1cn2cc(Br)ccc2n1)c1ccccc1,< 4.30,6.4,0.15,<0.1,7.3
COc1cc(-c2ccc3nc(CS(=O)(=O)c4ccccc4)c([N+](=O)[O-])n3c2)cc(OC)c1OC,< 4.30,5,<0.7,<0.1,34.7
O=[N+]([O-])c1c(CS(=O)(=O)c2ccc(Cl)cc2)nc2ccc(Br)cn12,4.34,51.1,0.12,1.1,5.5
Cc1nc2ccccn2c1[N+](=O)[O-],< 4.30,> 100,,,> 100
O=S(=O)(Cc1cn2cc(I)ccc2n1)c1ccc(Cl)cc1,< 4.30,44.2,<0.8,<0.8,39.1
Cc1ccc(S(=O)(=O)Cc2cn3cc(I)ccc3n2)cc1,< 4.30,25,,<0.5,> 12.5
O=[N+]([O-])c1c(CS(=O)(=O)c2ccc(Br)cc2)nc2ccc(Br)cn12,4.61,28.2,1.6,1.1,39
Cc1ccc(S(=O)(=O)Cc2nc3ccc(Br)cn3c2[N+](=O)[O-])cc1,4.36,44.3,0.13,1,5.9
O=[N+]([O-])c1c(CS(=O)(=O)c2ccc(-c3ccccc3)cc2)nc2ccc(Br)cn12,< 4.30,54.4,,<1.1,> 100
O=[N+]([O-])c1c(CCl)nc2ccccn12,4.82,4.8,0.6,0.3,8.7
Cc1ccc(S(=O)(=O)Cc2nc3ccc(Cl)cn3c2[N+](=O)[O-])cc1,< 4.30,> 94,,,> 100
Cc1ccc(S(=O)(=O)Cc2cn3cc(Cl)ccc3n2)cc1,4.47,33.3,2,0.9,68.3
O=[N+]([O-])c1c(CS(=O)(=O)c2ccc(I)cc2)nc2ccc(Br)cn12,< 4.30,16.2,<0.4,<0.3,20.3
COc1cccc2c1C(=O)c1c(O)c3c(c(O)c1C2=O)C[C@@](O)(C(=O)CO)C[C@@H]3O[C@H]1C[C@H](N)[C@H](O)[C@H](C)O1 [DOXORUBICIN],,0.02,,,

# From ChEMBL document CHEMBL2440016, “Targeting the human parasite Leishmania donovani: discovery of a new promising anti-infectious pharmacophore in 3-nitroimidazo[1,2-a]pyridine series” (Bioorg Med Chem, 2013)
